Test results published in ChEMBL document CHEMBL3585325, “Discovery of (1R,2S)-2-{[(2,4-Dimethylpyrimidin-5-yl)oxy]methyl}-2-(3-fluorophenyl)-N-(5-fluoropyridin-2-yl)cyclopropanecarboxamide (E2006): A Potent and Efficacious Oral Orexin Receptor Antagonist” (J Med Chem, 2015).

Assay: Half life in C57BL/6NCrlCrlj mouse at 10 mg/kg, po by LC-MS/MS analysis
Type: ADME, organism-based
Details: in vivo
Summary of the method: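 Male C57BL/6NCrlCrlj mice dosed orally at 10 mg/kg in 10% Cremophor EL, 5% DMSO in saline. Tail-vein blood was taken at set time points and spun to plasma. Quantified by LC-MS/MS (MRM, positive mode) with internal standard and a 1/x²-weighted calibration. Parameters came from noncompartmental analysis.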

Work on `Cc1ncc(OC[C@@]2(c3cccc(F)c3)C[C@H]2C(=O)Nc2ccc(F)cn2)c(C)n1` [LEMBOREXANT] yielded a half-life of 2.2 h.
